Measured values from ChEMBL document CHEMBL1131139, “Synthesis and antibacterial activity of ketolides (6-O-methyl-3-oxoerythromycin derivatives): a new class of antibacterials highly potent against macrolide-resistant and -susceptible respiratory pathogens” (1998).
≈ marks a conversion by molar mass, not a printed value.

Assays:
Type in all cases: functional
Streptococcus pyogenes = assay: In vitro inhibitory activity against Streptococcus pyogenes (02A1UC1)
Procedure, shortened: (§1)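 Two-fold agar dilution on Mueller-Hinton agar (pH 7.4). Inoculum from overnight plate cultures suspended in Mueller-Hinton broth, adjusted to 10^9 CFU/mL, diluted 1:200 and spotted by multipoint inoculator at about 10^4 CFU/spot. Plates incubated 37 °C for 20 h. MIC taken as lowest concentration with no visible growth.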

Streptococcus pneumoniae [1] = assay: In vitro inhibitory activity against Streptococcus pneumoniae (EryRi 030SJ5i); procedure, shortened: as §1
Staphylococcus aureus [2] = assay: In vitro inhibitory activity against Staphylococcus aureus (EryRi 011GO25i); procedure, shortened: as §1
Haemophilus influenzae [3] = assay: In vitro inhibitory activity against Haemophilus influenzae (351CB12); procedure, shortened: as §1
Streptococcus pneumoniae [4] = assay: In vitro inhibitory activity against Streptococcus pneumoniae (032UC1); procedure, shortened: as §1
Staphylococcus aureus [5] = assay: In vitro inhibitory activity against Staphylococcus aureus (EryRc 011CB20); procedure, shortened: as §1
Staphylococcus aureus [6] = assay: In vitro inhibitory activity against Staphylococcus aureus (011UC4); procedure, shortened: as §1
Streptococcus pneumoniae [7] = assay: In vitro inhibitory activity against Streptococcus pneumoniae (EryRc 030SJ1); procedure, shortened: as §1
Haemophilus influenzae [8] = assay: In vitro inhibitory activity against Haemophilus influenzae (351HT3); procedure, shortened: as §1
Escherichia coli = assay: In vitro inhibitory activity against Escherichia coli (250 UC5); procedure, shortened: as §1
[9] = tested on: Staphylococcus epidermidis; assay: In vitro inhibitory activity against Staphylococcus epidermidis (EryRi 012GO11i); procedure, shortened: as §1

| SMILES | MIC (Streptococcus pyogenes) | MIC (Streptococcus pneumoniae [1]) | MIC (Staphylococcus aureus [2]) | MIC (Haemophilus influenzae [3]) | MIC (Streptococcus pneumoniae [4]) | MIC (Staphylococcus aureus [5]) | MIC (Staphylococcus aureus [6]) | MIC (Streptococcus pneumoniae [7]) | MIC (Haemophilus influenzae [8]) | MIC (Escherichia coli) | MIC [9] |
| --- | --- | --- | --- | --- | --- | --- | --- | --- | --- | --- | --- |
| CC[C@H]1OC(=O)[C@H](C)C(=O)[C@H](C)[C@@H](O[C@@H]2O[C@H](C)C[C@H](N(C)C)[C@H]2O)[C@](C)(OC)C[C@@H](C)C(=O)[C@H](C)[C@H]2N(CCN(C)Cc3ccccc3)C(=O)O[C@]12C | 0.04 µg/mL (≈ 0.0526 µM) | 0.3 µg/mL (≈ 0.395 µM) | 0.6 µg/mL (≈ 0.789 µM) | 2.5 µg/mL (≈ 3.29 µM) | 0.02 µg/mL (≈ 0.0263 µM) | 40 µg/mL (≈ 52.6 µM) | 0.15 µg/mL (≈ 0.197 µM) | 10 µg/mL (≈ 13.2 µM) | 5 µg/mL (≈ 6.58 µM) | 40 µg/mL (≈ 52.6 µM) | 0.15 µg/mL (≈ 0.197 µM) |
| CC[C@H]1OC(=O)[C@H](C)C(=O)[C@H](C)[C@@H](O[C@@H]2O[C@H](C)C[C@H](N(C)C)[C@H]2O)[C@](C)(OC)C[C@@H](C)C(=O)[C@@H](C)[C@H]2N(NCCCc3ccnc4c(OC)cccc34)C(=O)O[C@]12C | 0.02 µg/mL (≈ 0.0242 µM) | 0.15 µg/mL (≈ 0.181 µM) | 0.15 µg/mL (≈ 0.181 µM) | 1.2 µg/mL (≈ 1.45 µM) | 0.02 µg/mL (≈ 0.0242 µM) | 40 µg/mL (≈ 48.4 µM) | 0.04 µg/mL (≈ 0.0484 µM) | 2.5 µg/mL (≈ 3.02 µM) | 0.6 µg/mL (≈ 0.725 µM) | 40 µg/mL (≈ 48.4 µM) | 0.15 µg/mL (≈ 0.181 µM) |
| CC[C@H]1OC(=O)[C@H](C)C(=O)[C@H](C)[C@@H](O[C@@H]2O[C@H](C)C[C@H](N(C)C)[C@H]2O)[C@](C)(OC)C[C@@H](C)/C(=N\OCCN(C)C)[C@H](C)[C@@H](O)[C@]1(C)O | 0.01 µg/mL (≈ 0.0148 µM) | 0.15 µg/mL (≈ 0.223 µM) | 1.2 µg/mL (≈ 1.78 µM) | 20 µg/mL (≈ 29.7 µM) | 0.15 µg/mL (≈ 0.223 µM) | 40 µg/mL (≈ 59.4 µM) | 0.08 µg/mL (≈ 0.119 µM) | 2.5 µg/mL (≈ 3.71 µM) | 20 µg/mL (≈ 29.7 µM) | 40 µg/mL (≈ 59.4 µM) | 20 µg/mL (≈ 29.7 µM) |
| CC[C@H]1OC(=O)[C@H](C)C(=O)[C@H](C)[C@@H](O[C@@H]2O[C@H](C)C[C@H](N(C)C)[C@H]2O)[C@](C)(OC)C[C@@H](C)/C(=N\OCc2ccccc2)[C@H](C)[C@@H](O)[C@]1(C)O | 0.6 µg/mL (≈ 0.866 µM) | 40 µg/mL (≈ 57.7 µM) | 40 µg/mL (≈ 57.7 µM) | 40 µg/mL (≈ 57.7 µM) | 0.3 µg/mL (≈ 0.433 µM) | 40 µg/mL (≈ 57.7 µM) | 2.5 µg/mL (≈ 3.61 µM) | 40 µg/mL (≈ 57.7 µM) | 40 µg/mL (≈ 57.7 µM) | 40 µg/mL (≈ 57.7 µM) | 40 µg/mL (≈ 57.7 µM) |
| CC[C@H]1OC(=O)[C@H](C)C(=O)[C@H](C)[C@@H](O[C@@H]2O[C@H](C)C[C@H](N(C)C)[C@H]2O)[C@](C)(OC)C[C@@H](C)C(=O)[C@H](C)[C@@H](O)[C@]1(C)O | 0.6 µg/mL (≈ 1.02 µM) | 40 µg/mL (≈ 68.1 µM) | 40 µg/mL (≈ 68.1 µM) | 20 µg/mL (≈ 34 µM) | 0.15 µg/mL (≈ 0.255 µM) | 40 µg/mL (≈ 68.1 µM) | 0.3 µg/mL (≈ 0.51 µM) | 40 µg/mL (≈ 68.1 µM) | 20 µg/mL (≈ 34 µM) | 40 µg/mL (≈ 68.1 µM) | 5 µg/mL (≈ 8.51 µM) |
| CCCN1C(=O)O[C@]2(C)[C@@H](CC)OC(=O)[C@H](C)C(=O)[C@H](C)[C@@H](O[C@@H]3O[C@H](C)C[C@H](N(C)C)[C@H]3O)[C@](C)(OC)C[C@@H](C)C(=O)[C@H](C)[C@@H]12 | 0.15 µg/mL (≈ 0.229 µM) | 40 µg/mL (≈ 61.1 µM) | 5 µg/mL (≈ 7.64 µM) | 40 µg/mL (≈ 61.1 µM) | 0.04 µg/mL (≈ 0.0611 µM) | 40 µg/mL (≈ 61.1 µM) | 1.2 µg/mL (≈ 1.83 µM) | 40 µg/mL (≈ 61.1 µM) | 40 µg/mL (≈ 61.1 µM) | 40 µg/mL (≈ 61.1 µM) | 40 µg/mL (≈ 61.1 µM) |
